MsrA inh – inhibits bovine methionine sulfoxide reductase A | purified bovine MsrA, absorbance read-out | inhibition, % at 15.5 µM | actives 0.75% (n = 360,000) | AID 651718; in the data active = inhibition above about 4.5%
NR2E3 ag-1 – agonists of human nuclear receptor NR2E3; GST-NR2E3/biotin-RetCOR TR-FRET, 1536-well; inhibition of corepressor binding, % at 4.78 µM; Q9Y5X4; actives 0.12% (n = 320,000);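 active = percent inhibition above the cutoff of mean plus 3 SD of all tested compounds, set per screening campaign, cut at about 20% in these data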
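Material: NR2E3–RetCOR corepressor complex | Quantity: 1.35 nM GST-tagged NR2E3 final | Schedule: 5 h at 4 °C | Replication: Singlicate compound wells | Reagent: RetCOR corepressor, biotinylated, 7 nM | Controls: Biotin wells as high control, 0.6% DMSO wells as low control | Signal: TR-FRET, Eu(K)-anti-GST donor, streptavidin-D2 acceptor, ex 340, em 617/671 nm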
NadD block – inhibitors of Staphylococcus aureus NadD | purified NadD enzyme, colorimetric absorbance read-out | inhibition, % at 20 µM | actives 0.78% (n = 360,000) | AID 602399; in the data active = inhibition above about 26%
GalR3 antagonist – antagonists of human GalR3; HEK293 GalR3-CNG cAMP membrane potential fluorescence; galR3 body fused to GalR1 C-terminus; O60755; AID 651719; actives 0.44% (n = 360,000); inhibition, % at 3 µM;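 active = inhibition above the screen-wide average plus 3 SD, cut at about 13% in these data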;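 also: forskolin and galanin both at EC90 stimulate the cells; cAMP rise reported by CNG channel membrane potential dye signal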
Target sequence (O60755 1-299 limits assumed): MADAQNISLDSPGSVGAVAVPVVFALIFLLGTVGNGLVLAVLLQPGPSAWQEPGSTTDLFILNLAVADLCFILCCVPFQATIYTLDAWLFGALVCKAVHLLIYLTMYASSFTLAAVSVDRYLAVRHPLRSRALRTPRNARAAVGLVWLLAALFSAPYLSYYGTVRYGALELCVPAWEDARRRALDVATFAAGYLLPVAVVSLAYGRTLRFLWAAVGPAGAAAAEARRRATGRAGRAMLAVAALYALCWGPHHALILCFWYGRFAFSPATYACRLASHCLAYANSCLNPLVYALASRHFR
NR2E3 ag-2 – activates human NR2E3 receptor | CHO-S Gal4-NCOR/VP16-NR2E3 two-hybrid, luciferase | inhibition of corepressor binding, % at 3.98 µM | Q9Y5X4 | actives 0.35% (n = 360,000);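 active = inhibition above the mean of all tested compounds plus 3 SD, cut at about 70% in these data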;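 also: higher means lower luciferase signal from less NR2E3 corepressor binding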
MsrA act – activators of bovine methionine sulfoxide reductase A; purified bovine MsrA, absorbance read-out; activation, % at 10.6 µM; actives 0.3% (n = 360,000); AID 602163; in the data active = activation above about 7.5%
MsrA activ conf – confirmation of bovine methionine sulfoxide reductase A activators | shares compounds with MsrA act | purified bovine MsrA, absorbance read-out | activation, % at 10.6 µM | actives 12% (n = 1,000); in the data active = activation above about 4%;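 also: enzyme coupled to thioredoxin and thioredoxin reductase with NADPH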
A number is an active result; – = inactive; · = not tested or not shown. Shown are actives, neighbours in structure and some others; about 2.5% of the full set was active somewhere.

SMILES | MsrA inh | NR2E3 ag-1 | NadD block | GalR3 antagonist | NR2E3 ag-2 | MsrA act | MsrA activ conf
CCOC(=O)c1csc(-c2snnc2C)n1 | – | – | – | – | – | 8.0 | –
CC(C)CNc1nc(=S)nc(N(C)C)[nH]1 | – | – | – | – | – | 8.3 | 4.2
CCC(C)[C@H](NC(=O)N1CCC(C)CC1)C(=O)OC (stereo partly specified) | – | – | – | – | – | 13.9 | –
CCOC(=O)CNC(=O)c1ccccc1Br | – | – | – | – | – | 20.9 | –
CC(CC(=O)NC1CCSC1=O)c1ccccc1 (stereo unspecified) | – | – | – | – | – | – | ·
CCCNC(=O)CCn1c(=S)oc2ccccc21 | – | – | – | – | – | – | ·
O=C(CCNS(=O)(=O)c1cccc2nonc12)Nc1ccc(Cl)cc1 | – | – | – | – | – | 13 | –
COC(=O)c1ccc(N2CCC(C)CC2)c(N)c1 | – | – | – | – | – | – | ·
COc1ccc(S(=O)(=O)/N=C2/C=CC(=O)C(C)=C2C)cc1 | · | – | – | · | – | – | ·
O=C(Nn1cnnc1)c1cc(-c2ccccn2)nc2ccccc12 | – | – | – | – | – | – | ·
COc1ccc(N2CC(C(=O)OCC(=O)Nc3cc(C)on3)CC2=O)cc1 (stereo unspecified) | – | – | – | – | – | 8.0 | –
CC1=CC(C)(C)N(C(=O)CSc2nnc(-c3ccc(C)cc3)o2)c2ccc(C)cc21 | – | – | – | – | – | – | ·
O=C(c1cccc([N+](=O)[O-])c1)c1cc2ccccc2o1 | – | – | – | – | – | 8.8 | –
O=[N+]([O-])c1ccc(Sc2nc3ccccc3o2)c([N+](=O)[O-])c1 | – | – | – | – | – | 7.7 | –
COc1ccc(-c2csc(NC(=O)C3=COCCO3)n2)cc1OC | – | · | – | – | – | 10.5 | –
COc1ccc(NC(=S)Nc2cc(C)cc(C)n2)cc1OC | – | – | – | – | – | – | ·
O=C(C1CCN(S(=O)(=O)N2CCOCC2)CC1)N1CCN(c2ccccc2)CC1 | – | – | – | – | – | 10.2 | –
Cn1cc(C(=O)N/N=C/c2ccc3c(c2)OCO3)c2ccccc21 | – | – | – | – | – | – | ·
CC(C)c1nc(N2CCCC2)c(C#N)c2c1CCCC2 | – | – | – | – | – | – | ·
CN1CCCN(C(=O)c2cc(=O)[nH]c3ccccc23)c2nc3ccccc3nc21 | – | – | – | – | – | – | ·
CCS(=O)(=O)C1=NN2C(=N)/C(=C\c3ccc(OS(=O)(=O)c4ccccc4)cc3)C(=O)N=C2S1 | · | – | – | · | – | – | ·
Cc1cccc(NC(=O)C2(C)CC3c4ccccc4C2c2ccccc23)c1 (stereo unspecified) | – | – | – | – | – | 8.9 | –
O=C(Nc1ccccc1)Nc1nnc([C@H]2C[C@H](O)[C@@H](CO)O2)s1 | – | · | – | – | – | – | ·
Nc1nnc(SCCCC(=O)c2ccccc2)s1 | – | – | – | – | – | – | ·
O=C(NCCc1ccc(Cl)cc1)C12CC3CC(CC(O)(C3)C1)C2 | – | – | – | – | – | 9.2 | –
SMILES | MsrA inh | NR2E3 ag-1 | NadD block | GalR3 antagonist | NR2E3 ag-2 | MsrA act | MsrA activ conf
CC(=O)NC1(c2ccc(F)cc2)CCN(C(=O)Nc2ccc(F)cc2F)CC1 | – | – | – | – | – | 8.6 | –
CCc1nnc(N/N=C/c2ccc(-c3ccc([N+](=O)[O-])cc3)o2)n1N | – | – | – | – | – | 8.4 | –
FC(F)(F)c1cc(CCN2C(=S)NC[C@@H]2c2ccccc2)cc(C(F)(F)F)c1 | – | – | – | – | – | – | ·
COCCN1C(=O)c2cc(C(=O)Nc3ccc(OC)c(OC)c3)ccc2C1Nc1ccc(OC)c(OC)c1 (stereo unspecified) | – | – | – | – | – | 12.1 | –
O=c1oc2ccccc2cc1-c1ccc(O)cc1 | – | – | – | – | – | – | ·
CC(C)Oc1ccc(S(=O)(=O)N2CCOCC2)cc1NC(=O)Cc1ccsc1 | – | · | – | – | – | – | ·
Fc1ccc(-c2nnc(SCc3ncc(-c4ccccc4)o3)n2CC2CCCO2)cc1 (stereo unspecified) | – | – | – | – | – | 11.3 | –
CCOC(=O)c1cnc2c(OC)cccc2c1N1CCN(c2ccccc2OC)CC1 | – | – | – | – | – | 8.5 | –
O=C(COC(=O)c1cc(F)cc(F)c1)Nc1cccnc1Cl | – | – | – | – | – | 9.1 | –
C/C=C\C=C/C(=O)Nc1cccc(C2=NOC3(C2)C[C@H](C(N)=O)N(C(=O)CC)C3)c1 (stereo partly specified) | – | – | – | – | – | – | ·

Screening results as filed in PubChem BioAssay.
